Most compounds without a hit are left out; they make up all but 2.3% or so of the library.
Tb MetRS inh – blocks T. brucei methionyl-tRNA synthetase activity. purified T. brucei MetRS, ATP depletion, Kinase-Glo luminescence. inhibition, % at 11.9 µM. 360,000 tested, 0.4% active. AID 624268;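 active means inhibition above a per-plate cutoff of the control wells' mean inhibition plus 3 SD, cut at about 5.5% in these data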;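 further: 0% = DMSO wells median and 100% = median of wells with control inhibitor compound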
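Material: parasite MetRS enzyme / Replication: singlicate, one well per compound / Signal: luminescence of leftover ATP / Schedule: 2 h aminoacylation at 25 °C after 15 min preincubation / Medium: HEPES-MgCl2-KCl buffer plus DTT, spermine, BSA, pyrophosphatase / Doses: 11.9 µM single point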
ADAM10 inh – inhibits human ADAM10 | O14672 | recombinant ADAM10, EDANS/DABCYL FRET peptide cleavage, 3 h | inhibition, % at 7 µM | 370,000 tested, 0.62% active;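 active means inhibition above a per-campaign cutoff equal to the mean of compounds falling between control-based bounds plus 3 SD, cut at about 20% in these data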;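 further: 0% = DMSO wells while the 100% control is not disclosed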
Target sequence (O14672 214-748 limits assumed): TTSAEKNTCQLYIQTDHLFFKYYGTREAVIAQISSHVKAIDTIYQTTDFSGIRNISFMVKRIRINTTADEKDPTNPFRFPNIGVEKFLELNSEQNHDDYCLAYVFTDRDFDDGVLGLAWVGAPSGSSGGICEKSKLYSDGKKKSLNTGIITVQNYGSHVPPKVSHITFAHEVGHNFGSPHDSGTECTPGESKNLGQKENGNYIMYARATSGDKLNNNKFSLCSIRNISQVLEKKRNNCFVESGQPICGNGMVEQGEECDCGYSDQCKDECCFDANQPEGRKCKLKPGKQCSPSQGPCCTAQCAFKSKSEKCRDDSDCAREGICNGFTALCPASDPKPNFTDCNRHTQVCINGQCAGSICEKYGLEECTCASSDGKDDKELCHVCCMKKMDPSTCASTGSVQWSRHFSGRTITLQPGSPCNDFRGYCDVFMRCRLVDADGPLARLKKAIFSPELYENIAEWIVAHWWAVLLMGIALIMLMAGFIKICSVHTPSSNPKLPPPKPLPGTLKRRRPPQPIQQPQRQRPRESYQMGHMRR
ADAM17 inh – inhibits human ADAM17 | AID 720648 | recombinant ADAM17, EDANS/DABCYL FRET peptide cleavage | 370,000 tested, 0.83% active | P78536 | inhibition, % at 6.95 µM;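 active means inhibition above the mean of compounds lying between control limits plus 3 SD, set per campaign, cut at about 8.5% in these data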;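 further: 0% = DMSO-only wells as the low control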
PLC-gamma1 inh – PLC-gamma1 (human) inhibition, primary screen; P19174; 370,000 tested, 0.84% active; purified PLC-gamma1, fluorogenic substrate, fluorescence; inhibition, % at 12.2 µM; in the data active means inhibition above about 9.5%
PLC-beta3 inh – PLC-beta3 (human) inhibition, primary screen. Q01970. Purified PLC-beta3, fluorogenic substrate, fluorescence. inhibition, % at 12.2 µM. 370,000 tested, 0.18% active; in the data active means inhibition above about 11%;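 further: 0% = median of compound wells on plate and 100% = full blocker control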
* marks the source's active call; other numbers are inactive results; i = inactive; . = no result shown.

SMILES	Tb MetRS inh	ADAM10 inh	ADAM17 inh	PLC-gamma1 inh	PLC-beta3 inh
O=C(CC1SC(=Nc2ccccc2)N(CCCO)C1=O)Nc1ccc(Cl)cc1 (configuration not stated)	14*	.	.	.	.
Cc1c(C(=O)Nc2cccc(N(C)S(C)(=O)=O)c2)cccc1[N+](=O)[O-]	0	6	7	14*	14*
C=CCNC(=S)NNC(=O)C(CCCC)CC(C)O (configuration not stated)	-1	0	-3	0	-1
Cc1ccc2nc(NC(=O)C3CCN(S(=O)(=O)c4cccs4)CC3)sc2c1	0	21*	6	2	2
Nc1ccc(S(=O)(=O)c2ccc(N3CCOCC3)c(N)c2)cc1	0	-15	0	0	-5
CCOC(=O)C(Cc1cc(C(C)=O)ccc1OC(C)C)C(=O)OCC	-1	0	-7	-2	-1
CCOc1ccc(NC(=O)c2ccc(Cn3nc(C)cc3C)o2)cc1	0	2	-1	-1	-3
Cc1ccc(S(=O)(=O)N2CCN(C(=O)c3cc4c(C)nn(-c5ccccc5C)c4s3)CC2)cc1	-1	22*	9.0*	7	6
Cc1ccc(-n2ncc(C(=O)Nc3cc(Cl)cc(Cl)c3)c2C2CCNCC2)cc1C	0	-3	1	9.8*	2
C=CCNC(=S)NNC(=O)c1ccccc1	-1	-7	-5	-1	1
COc1ccc(-c2csc(NC(=O)C3CC(=O)N(Cc4ccco4)C3)n2)cc1 (configuration not stated)	1	10	2	1	-4
Cc1ccccc1-c1cnc(C(O)c2ccc(Cl)cc2C)[nH]1 (configuration not stated)	0	3	3	5	6
Cc1ccc(NC(=O)c2cc(S(=O)(=O)NCCC3=CCCCC3)ccc2F)cc1F	-1	25*	10*	2	-1
O=C(OCCCN1CCC2(CCCCC2)C1=O)c1ccccc1	.	-9	-1	0	-2
Cc1cccc(C)c1NC(=O)C1(C)CSCC(=O)N1CCOc1ccccc1 (configuration not stated)	0	2	7	12*	11*
CCCCN(C=O)c1c(CC)nc2ccc(C(=O)NCc3cccs3)cn12	0	-23	-6	-14	-21
COC(=O)C(Cc1c[nH]c2ccccc12)NC(C)=O (configuration not stated)	-1	0	-2	5	2
CC(=O)Nc1cc(OC(C)=O)c2nonc2c1OC(C)=O	28*	-73	-22	-33	-89
C[C@@H]1CCCCCCCCC(=O)OCCN(C(=O)OC(C)(C)C)[C@H](C)CCCCCCCCC(=O)OCCN1C(=O)OC(C)(C)C	0	-3	8	7	13*
c1ccc(CN2CCN(c3ncnc4c3[nH]c3ccccc34)CC2)cc1	6.2*	-159	-52	-56	-79
COc1ccc(OC)c(S(=O)(=O)NC(=O)C2(C)CCN2C(=O)Cc2ccccc2Cl)c1 (configuration not stated)	0	-13	-4	-2	3
O=C(COC(=O)c1ccccc1C(=O)c1ccccc1)Nc1ccc(SC(F)F)cc1	-1	16	9.0*	-1	2
COC(=O)[C@]12C[C@H](CC(=O)NCc3cccc4ccccc34)C(=O)N(Cc3ccc4c(c3)OCO4)C1=C[C@H](C(C)C)O[C@@H]2C1CC1	.	12	3	0	2
O=C(NCc1ccccc1)c1ccc(C(=O)NCc2ccccc2)cc1	0	-5	-3	5	1
Oc1ccccc1CNc1cnc2ccccc2c1	-1	i	-194	-100	-98
C#CCN(C[C@H]1[C@H](OC(=O)NCc2ccc(OC)c(OC)c2)[C@H](OC(=O)NCc2ccc(OC)c(OC)c2)C[C@H]2C(=O)N(c3ccccc3)C(=O)[C@@H]12)S(=O)(=O)c1ccc(C)cc1	0	19	4	2	2
O=C(OC12CCCN(C1)/C(=C/c1cccc(Cl)c1)C2)C1CCCCC1 (configuration not stated)	.	-9	-2	2	-3
O=C(Nc1ncccc1O)c1ccc(S(=O)(=O)Nc2ccccc2)cc1	0	-3	-3	-3	0
CCCCNC(=O)NC12CC3CC(CC(C3)C1)C2	0	-7	-2	3	-2
S=C(NCCSCc1ccc(Cl)cc1Cl)Nc1ccccc1	70*	12	6	-1	-1
